8 compounds from ChEMBL document CHEMBL4138279, “Probing the Antiallergic and Anti-inflammatory Activity of Biflavonoids and Dihydroflavonols from Dietes bicolor” (J Nat Prod, 2018) can be followed below.

Series [1] has as its system RBL-2H3. In words: Antiallergic activity in anti-DNP IgE-sensitized rat RBL2H3 cells assessed as inhibition of DNP-BSA-induced beta hexosaminidase release at 200 uM pretreated for 20 hrs followed by anti-DNP IgE-sensitization for 2 hrs and subsequent DNP-BSA addition measured after 1 hr by p-NAG substrate based assay relative to control. It counts as functional. In outline:
(§1)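 RBL-2H3 cells in DMEM with 10% FBS at 37 °C and 5% CO2 were seeded at 3 × 10^4 cells/well overnight, then treated 20 h with compounds (1 to 400 μM). Cells were sensitized with anti-DNP IgE (1 μg/mL, at least 2 h) and challenged with DNP-BSA (100 ng/mL) for 1 h. β-Hexosaminidase was read with p-NAG substrate as % inhibition versus antigen control. Mean ± SD, n = 3.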

Series [2] concerns RBL-2H3. In words: Antiallergic activity in anti-DNP IgE-sensitized rat RBL2H3 cells assessed as inhibition of DNP-BSA-induced beta hexosaminidase release pretreated for 10 mins followed by DNP-BSA addition measured after 10 mins by p-NAG substrate based assay. It counts as functional, cell-based.
The subject of series [3] is Neutrophil. Kind of series: Anti-inflammatory activity in human neutrophils assessed as inhibition of fMLP/CB-induced superoxide anion generation pretreated for 5 mins followed by cytochalasin B addition for 3 mins and subsequent fMLP stimulation for 10 mins by superoxide dismutase inhibitable reduction of ferricytochrome c based spectrophotometric assay. Format: functional, cell-based. The method in brief:
(§2)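 Human neutrophils isolated from venous blood of healthy adult volunteers (20−30 years), stimulated with fMLF/cytochalasin B. Superoxide anion was measured as ferricytochrome c reduction. Pure compounds were tested at 0.3 to 10 μM. IC50 was taken as the concentration giving 50% inhibition, and single-point values as % inhibition at 10 μM versus fMLF/CB control. Mean ± SEM, n = 3−4.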

Series [4] has as its system Neutrophil. In words: Antiinflammatory activity in human neutrophils assessed as inhibition of fMLP/CB-induced elastase release at 10 uM pretreated for 5 mins followed by fMLP/CB stimulation using MeO-Suc-Ala-Ala-Pro-Val-p-nitroanilide as substrate relative to control. It counts as functional. The method in brief:
(§3)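 Elastase release from fMLF/cytochalasin B-activated human neutrophils, isolated from venous blood of healthy volunteers aged 20−30, measured with N-methoxysuccinyl-Ala-Ala-Pro-Val-p-nitroanilide as substrate. Pure compounds were tested at 0.3 to 10 μM. Results are IC50 or % inhibition at 10 μM relative to fMLF/CB control, mean ± SEM (n = 3−4).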

A short description of series [5]: Cytotoxicity against rat RBL2H3 cells assessed as cell viability at 400 uM after 24 hrs by MTT assay relative to control. As to conditions: RBL-2H3 cells, read-out: Activity. It counts as cell-based. The method in brief:
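Viability of RBL-2H3 cells, cultured in DMEM with 10% FBS at 37 °C and 5% CO2, was determined by MTT after exposure to pure compounds at 400 μM. It is expressed as % of untreated control, mean ± SD (n = 3). Viability below 80% was classed as cytotoxic.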

The subject of series [6] is RBL-2H3. In words: Antiallergic activity in anti-DNP IgE-sensitized rat RBL2H3 cells assessed as inhibition of DNP-BSA-induced beta hexosaminidase release at 10 uM pretreated for 20 hrs followed by anti-DNP IgE-sensitization for 2 hrs and subsequent DNP-BSA addition measured after 1 hr by p-NAG substrate based assay relative to control. Format: functional. In outline:
as §1

Series [7] has as its system RBL-2H3. Kind of series: Antiallergic activity in rat RBL2H3 cells assessed as inhibition of A23187-induced beta hexosaminidase release at 10 uM pretreated for 20 hrs followed by A23187 addition measured after 1 hr by p-NAG substrate based assay relative to control. It counts as functional. The method in brief:
(§4)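 Degranulation assay: RBL-2H3 cells were seeded at 2 × 10^4 cells/well overnight and exposed to compounds (1 to 400 μM) for 20 h. They were then activated with calcium ionophore A23187 (1 μM). Released β-hexosaminidase was quantified using p-NAG substrate and expressed as % inhibition relative to A23187 control, mean ± SD (n = 3).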

Series [8] has as its system RBL-2H3. Kind of series: Antiallergic activity in anti-DNP IgE-sensitized rat RBL2H3 cells assessed as inhibition of DNP-BSA-induced beta hexosaminidase release at 100 uM pretreated for 20 hrs followed by anti-DNP IgE-sensitization for 2 hrs and subsequent DNP-BSA addition measured after 1 hr by p-NAG substrate based assay relative to control. It counts as functional. In outline:
as §1

Series [9] concerns Neutrophil. In words: Antiinflammatory activity in human neutrophils assessed as inhibition of fMLP/CB-induced elastase release pretreated for 5 mins followed by fMLP/CB stimulation using MeO-Suc-Ala-Ala-Pro-Val-p-nitroanilide as substrate. It counts as functional, cell-based. The method in brief: as §3
Series [10] relates to RBL-2H3. In words: Antiallergic activity in rat RBL2H3 cells assessed as inhibition of A23187-induced beta hexosaminidase release at 100 uM pretreated for 20 hrs followed by A23187 addition measured after 1 hr by p-NAG substrate based assay relative to control. Format: functional. The method in brief:
as §4

Series [11] relates to RBL-2H3. Kind of series: Antiallergic activity in rat RBL2H3 cells assessed as inhibition of A23187-induced beta hexosaminidase release at 200 uM pretreated for 20 hrs followed by A23187 addition measured after 1 hr by p-NAG substrate based assay relative to control. It counts as functional. In outline: as §4
Series [12] relates to RBL-2H3. In words: Antiallergic activity in anti-DNP IgE-sensitized rat RBL2H3 cells assessed as inhibition of DNP-BSA-induced beta hexosaminidase release at 1 uM pretreated for 20 hrs followed by anti-DNP IgE-sensitization for 2 hrs and subsequent DNP-BSA addition measured after 1 hr by p-NAG substrate based assay relative to control. It counts as functional. In outline: as §1

For series [13], the system named is Neutrophil. Kind of series: Anti-inflammatory activity in human neutrophils assessed as inhibition of fMLP/CB-induced superoxide anion generation at 10 uM pretreated for 5 mins followed by cytochalasin B addition for 3 mins and subsequent fMLP stimulation for 10 mins by superoxide dismutase inhibitable reduction of ferricytochrome c based spectrophotometric assay relative to control. It counts as functional. The method in brief: as §2

Series [14] concerns RBL-2H3. In words: Antiallergic activity in rat RBL2H3 cells assessed as inhibition of A23187-induced beta hexosaminidase release at 1 uM pretreated for 20 hrs followed by A23187 addition measured after 1 hr by p-NAG substrate based assay relative to control. Format: functional. The method in brief: as §4
For series [15], the system named is RBL-2H3. Kind of series: Antiallergic activity in rat RBL2H3 cells assessed as inhibition of A23187-induced beta hexosaminidase release at 400 uM pretreated for 20 hrs followed by A23187 addition measured after 1 hr by p-NAG substrate based assay relative to control. Format: functional. The method in brief: as §4
A further series has as its target T1, Neutrophil elastase (Homo sapiens, UniProt P08246).
T1 sequence (P08246 whole entry): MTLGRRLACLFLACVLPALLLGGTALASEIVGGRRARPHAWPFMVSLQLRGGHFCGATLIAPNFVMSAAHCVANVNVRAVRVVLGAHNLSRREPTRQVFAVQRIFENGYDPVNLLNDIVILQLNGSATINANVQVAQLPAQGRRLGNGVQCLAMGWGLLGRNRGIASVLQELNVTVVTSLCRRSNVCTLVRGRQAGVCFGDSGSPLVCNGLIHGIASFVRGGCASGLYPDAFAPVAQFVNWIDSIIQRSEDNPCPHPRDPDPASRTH
Kind of series: Inhibition of human neutrophil elastase using N-Methoxysuccinyl-Ala-Ala-Pro-Val-p-nitroanilid as substrate measured after 1 hr.

The subject of series [16] is RBL-2H3. In words: Antiallergic activity in anti-DNP IgE-sensitized rat RBL2H3 cells assessed as inhibition of DNP-BSA-induced beta hexosaminidase release at 400 uM pretreated for 20 hrs followed by anti-DNP IgE-sensitization for 2 hrs and subsequent DNP-BSA addition measured after 1 hr by p-NAG substrate based assay relative to control. It counts as functional. The method in brief: as §1

Series [17] relates to RBL-2H3. In words: Antiallergic activity in rat RBL2H3 cells assessed as inhibition of A23187-induced beta hexosaminidase release at 10 nM pretreated for 20 hrs followed by A23187 addition measured after 1 hr by p-NAG substrate based assay relative to control. Format: functional.
Series [18] concerns RBL-2H3. In words: Antiallergic activity in anti-DNP IgE-sensitized rat RBL2H3 cells assessed as inhibition of DNP-BSA-induced beta hexosaminidase release at 10 nM pretreated for 20 hrs followed by anti-DNP IgE-sensitization for 2 hrs and subsequent DNP-BSA addition measured after 1 hr by p-NAG substrate based assay relative to control. Format: functional.

Bounds are passed on as bounds.

As for `COc1cc(O)c2c(=O)c(-c3ccc(O)c(OC)c3)coc2c1`, the inhibition at 200 µM with RBL-2H3 [1] is 18%; with RBL-2H3 [11] it was 22.7%. Moreover, the IC50 in the series on RBL-2H3 [2] was greater than 100000 nM; with Neutrophil [3] it was greater than 10000 nM; in the series with Neutrophil [9], greater than 10000 nM. The inhibition at 10 µM stood at 27.1% in the series on Neutrophil [4], 1.3% with RBL-2H3 [6], 1.7% in the series with RBL-2H3 [7] and 48.9% in the series with Neutrophil [13]. The viability at 24 h, 400 µM in series [5] worked out at 69%. The inhibition at 100 µM turned out to be 9% with RBL-2H3 [8] and 23.7% in the series on RBL-2H3 [10]. Also, the figures for the inhibition at 1 µM in the series on RBL-2H3 [12] and in the series with RBL-2H3 [14] were 2.3% and 0.3%, respectively.
As for `O=c1cc(-c2ccc(O)c(-c3c(O)cc4oc(-c5ccc(O)cc5)cc(=O)c4c3O)c2)oc2cc(O)cc(O)c12` [ROBUSTAFLAVONE], the inhibition at 200 µM in the series with RBL-2H3 [1] is 3%; with RBL-2H3 [11], 2.7%. For the same compound, the IC50 in the series on Neutrophil [3] stood at 1010 nM; at Neutrophil elastase it was 1330 nM; in the series with Neutrophil [9], 450 nM. Besides, the figures for the inhibition at 400 µM with RBL-2H3 [15] and in the series on RBL-2H3 [16] were 45.3% and 49%, respectively. Also, the inhibition at 10 µM in the series with Neutrophil [4] worked out at 103%; in the series on RBL-2H3 [6], 3%; with RBL-2H3 [7], 5.3%; in the series with Neutrophil [13], 105%. Besides, the viability at 24 h, 400 µM in series [5] amounted to 92.3%. Also, the inhibition at 100 µM in the series with RBL-2H3 [8] is 2.7%; in the series on RBL-2H3 [10], 6%. Also, the inhibition at 1 µM was 4% in the series on RBL-2H3 [12] and 2.3% in the series on RBL-2H3 [14].
Turning to `COc1c(O)cc(O)c2c1O[C@H](c1ccccc1)[C@@H](O)C2=O`, the 50% inhibitory concentration (IC50) in the series with RBL-2H3 [2] was greater than 100000 nM.
With `COc1cc(OC)c2c(c1)O[C@H](c1ccccc1)[C@@H](O)C2=O` (relative stereo), in the series on RBL-2H3 [2], the IC50 was greater than 100000 nM.
For `O=c1cc(-c2ccc(O)c(-c3c(O)cc(O)c4c(=O)cc(-c5ccc(O)cc5)oc34)c2)oc2cc(O)cc(O)c12` [AMENTOFLAVONE], the inhibition at 200 µM in the series on RBL-2H3 [1] worked out at 7.7%; in the series on RBL-2H3 [11], 3.3%. The IC50 was 1010 nM in the series with Neutrophil [3], 1270 nM on Neutrophil elastase and 750 nM in the series on Neutrophil [9]. The inhibition at 400 µM came to 42.3% with RBL-2H3 [15] and 50% with RBL-2H3 [16]. Besides, the inhibition at 10 µM in the series with Neutrophil [4] came out at 108%; in the series on RBL-2H3 [6], 1.3%; in the series on RBL-2H3 [7], 6.7%; in the series on Neutrophil [13] it was 104%. Moreover, in series [5], the viability at 24 h, 400 µM worked out at 97.7%. In addition, the inhibition at 100 µM stood at 2.7% in the series on RBL-2H3 [8] and 0% in the series with RBL-2H3 [10]. The results for the inhibition at 1 µM in the series on RBL-2H3 [12] and in the series on RBL-2H3 [14] were 4.7% and 2%, respectively.
With `O=c1cc(N2CCOCC2)oc2c(-c3ccccc3)cccc12` [LY-294002], the IC50 in the series on Neutrophil [3] came to 1250 nM; with Neutrophil [9] it was 3440 nM. The inhibition at 10 µM was 71.5% in the series with Neutrophil [4] and 96.5% in the series with Neutrophil [13].
As for `COc1c2c(cc3c1C(=O)[C@H](O)[C@@H](c1ccccc1)O3)OCO2` (relative stereo), the IC50 with RBL-2H3 [2] was greater than 100000 nM.
Take `C[C@@H]1C[C@H]2[C@@H]3CCC4=CC(=O)C=C[C@]4(C)[C@@]3(F)[C@@H](O)C[C@]2(C)[C@@]1(O)C(=O)CO` [DEXAMETHASONE]: the inhibition at 0.01 µM worked out at 80.7% in the series on RBL-2H3 [17] and 79.7% with RBL-2H3 [18].
